{"source": "ChEMBL document CHEMBL1152867", "about": "“Targeting QseC signaling and virulence for antibiotic development” (Science, 2008)", "key": {"Mus musculus [1]": {"tested_on": "Mus musculus", "test": "Toxicity in CD1 mouse assessed as hematocrit content at 20 mg/kg, po administered daily once for 5 days measured 3 days after final dose", "type": "organism-based", "design": "dose 20 mg/kg, route oral", "conditions": "in vivo, 72 h", "how_it_was_run": "(§1)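 Female CD-1 mice (~22 g), three per group, given 20 mg/kg by oral gavage once daily for 5 days. Vehicle-only mice served as controls. Animals were weighed and observed daily. Three days after the last dose they were weighed and sacrificed. Blood was taken for chemistry and complete blood counts, and organs were weighed.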"}, "[2]": {"test": "Clearance in CD1 mouse at 20 mg/kg, iv administered as bolus dose", "type": "ADME, organism-based", "design": "dose 20 mg/kg, route intravenous", "conditions": "in vivo", "how_it_was_run": "(§2)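 Groups of three were bled terminally by cardiac puncture at set times. Plasma was acetonitrile-precipitated with internal standard and quantified by electrospray LC/MS/MS against a plasma standard curve (10-1000 ng/ml). Noncompartmental analysis was used.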"}, "[3]": {"tested_on": "Francisella tularensis subsp. tularensis SCHU S4", "test": "Bacteriostatic activity against Francisella tularensis SCHU S4 at 1 uM in presence of epinephrine", "type": "functional, organism-based"}, "Mus musculus [4]": {"tested_on": "Mus musculus", "test": "Toxicity in CD1 mouse assessed as albumin levels at 20 mg/kg, po administered daily once for 5 days measured 3 days after final dose", "type": "organism-based", "design": "dose 20 mg/kg, route oral", "conditions": "in vivo, 72 h"}, "Mus musculus [5]": {"tested_on": "Mus musculus", "test": "Toxicity in CD1 mouse assessed as hemoglobin levels at 20 mg/kg, po administered daily once for 5 days measured 3 days after final dose", "type": "organism-based", "design": "dose 20 mg/kg, route oral", "conditions": "in vivo, 72 h", "how_it_was_run": "as §1"}, "Escherichia coli [6]": {"tested_on": "Escherichia coli", "test": "Antibacterial activity against Escherichia coli infected in New Zealand white rabbit assessed as inhibition of bacterial colonization in cecum at 20 mg/kg pretreated before 3 hrs of bacterial challenge", "type": "functional, organism-based", "design": "dose 20 mg/kg", "conditions": "Caecum"}, "Escherichia coli [7]": {"tested_on": "Escherichia coli", "test": "Inhibition of AI3-induced Qsec-dependent virulence gene eae expression in Escherichia coli at 5 pM by quantitative real-time PCR", "type": "functional, organism-based"}, "Salmonella typhimurium": {"tested_on": "Salmonella typhimurium", "test": "Bacteriostatic activity against Salmonella Typhimurium SL1344 at 1 uM", "type": "functional, organism-based", "conditions": "Salmonella enterica subsp. enterica serovar Typhimurium str. SL1344"}, "Escherichia coli [8]": {"tested_on": "Escherichia coli", "test": "Antibacterial activity against Escherichia coli infected in New Zealand white rabbit assessed as inhibition of bacterial colonization in ileum at 20 mg/kg administered 24 hrs post-bacterial challenge", "type": "functional, organism-based", "design": "dose 20 mg/kg"}, "[9]": {"test": "Cmax in CD1 mouse at 20 mg/kg, po", "type": "ADME, organism-based", "design": "dose 20 mg/kg, route oral", "conditions": "in vivo", "how_it_was_run": "(§3)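 Terminal cardiac bleeds were taken in groups of three at set times. Plasma was acetonitrile-precipitated with internal standard and analysed by LC/MS/MS against a spiked-plasma standard curve. Parameters came from noncompartmental analysis.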"}, "Escherichia coli [10]": {"tested_on": "Escherichia coli", "test": "Antibacterial activity against Escherichia coli infected in New Zealand white rabbit assessed as inhibition of bacterial colonization in cecum at 20 mg/kg administered 3 hrs post-bacterial challenge", "type": "functional, organism-based", "design": "dose 20 mg/kg", "conditions": "Caecum"}, "Mus musculus [11]": {"tested_on": "Mus musculus", "test": "Toxicity in CD1 mouse assessed as creatinine levels at 20 mg/kg, po administered daily once for 5 days measured 3 days after final dose", "type": "organism-based", "design": "dose 20 mg/kg, route oral", "conditions": "in vivo, 72 h", "how_it_was_run": "as §1"}, "[12]": {"test": "Cmax in CD1 mouse at 20 mg/kg, iv administered as bolus dose", "type": "ADME, organism-based", "design": "dose 20 mg/kg, route intravenous", "conditions": "in vivo", "how_it_was_run": "as §2"}, "Mus musculus [13]": {"tested_on": "Mus musculus", "test": "Toxicity in CD1 mouse assessed as mean corpuscular hemoglobin concentration at 20 mg/kg, po administered daily once for 5 days measured 3 days after final dose", "type": "organism-based", "design": "dose 20 mg/kg, route oral", "conditions": "in vivo, 72 h", "how_it_was_run": "as §1"}, "[14]": {"biological_target": "Beta-2 adrenergic receptor (Homo sapiens) (UniProt P07550)", "sequence (P07550 whole entry, looked up)": "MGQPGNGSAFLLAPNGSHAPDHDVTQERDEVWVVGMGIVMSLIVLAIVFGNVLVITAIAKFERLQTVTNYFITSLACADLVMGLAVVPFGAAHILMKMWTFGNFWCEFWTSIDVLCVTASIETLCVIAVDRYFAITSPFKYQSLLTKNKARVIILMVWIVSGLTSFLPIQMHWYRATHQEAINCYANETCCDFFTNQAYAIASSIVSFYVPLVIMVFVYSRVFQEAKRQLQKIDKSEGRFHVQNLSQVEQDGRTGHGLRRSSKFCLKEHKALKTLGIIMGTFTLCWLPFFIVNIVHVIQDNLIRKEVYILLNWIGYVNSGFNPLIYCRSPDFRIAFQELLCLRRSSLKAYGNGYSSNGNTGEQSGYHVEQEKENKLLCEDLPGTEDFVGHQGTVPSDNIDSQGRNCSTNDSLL", "test": "Activation of human beta-2-adrenergic receptor expressed in HEK293 cells assessed as cAMP release at 5 uM", "type": "functional, cell-based", "how_it_was_run": "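Live HEK293 cells carried an EPAC-based cAMP BRET reporter and expressed endogenous β2 or exogenous β1 or β3 adrenergic receptors. Cells were exposed to test compound alone at 5 μM. Values are means of triplicates, representative of 3 experiments.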"}, "Mus musculus [15]": {"tested_on": "Mus musculus", "test": "Toxicity in CD1 mouse assessed as total bilirubin levels at 20 mg/kg, po administered daily once for 5 days measured 3 days after final dose", "type": "organism-based", "design": "dose 20 mg/kg, route oral", "conditions": "in vivo, 72 h", "how_it_was_run": "as §1"}, "[16]": {"test": "Clearance in CD1 mouse at 20 mg/kg, po", "type": "ADME, organism-based", "design": "dose 20 mg/kg, route oral", "conditions": "in vivo", "how_it_was_run": "as §3"}, "[17]": {"tested_on": "Francisella tularensis subsp. tularensis SCHU S4", "test": "Inhibition of virulence gene mip expression in Francisella tularensis SCHU S4 at 5 pM by quantitative real-time PCR", "type": "functional, organism-based"}, "Mus musculus [18]": {"tested_on": "Mus musculus", "test": "Toxicity in CD1 mouse assessed as eosinophil counts at 20 mg/kg, po administered daily once for 5 days measured 3 days after final dose", "type": "organism-based", "design": "dose 20 mg/kg, route oral", "conditions": "in vivo, 72 h", "how_it_was_run": "as §1"}, "Mus musculus [19]": {"tested_on": "Mus musculus", "test": "Toxicity in CD1 mouse assessed as change in spleen weight at 20 mg/kg, po administered daily once for 5 days measured 3 days after final dose", "type": "organism-based", "design": "dose 20 mg/kg, route oral", "conditions": "in vivo, 72 h", "how_it_was_run": "as §1"}, "Escherichia coli [20]": {"tested_on": "Escherichia coli", "test": "Antibacterial activity against Escherichia coli infected in New Zealand white rabbit assessed as inhibition of bacterial colonization in ileum at 20 mg/kg administered along with bacterial challenge", "type": "functional, organism-based", "design": "dose 20 mg/kg"}, "Mus musculus [21]": {"tested_on": "Mus musculus", "test": "Toxicity in CD1 mouse assessed as RBC counts at 20 mg/kg, po administered daily once for 5 days measured 3 days after final dose", "type": "organism-based", "design": "dose 20 mg/kg, route oral", "conditions": "in vivo, 72 h"}, "Mus musculus [22]": {"tested_on": "Mus musculus", "test": "Toxicity in CD1 mouse assessed as mean corpuscular volume at 20 mg/kg, po administered daily once for 5 days measured 3 days after final dose", "type": "organism-based", "design": "dose 20 mg/kg, route oral", "conditions": "in vivo, 72 h", "how_it_was_run": "as §1"}, "Mus musculus [23]": {"tested_on": "Mus musculus", "test": "Toxicity in CD1 mouse assessed as neutrophil counts at 20 mg/kg, po administered daily once for 5 days measured 3 days after final dose", "type": "organism-based", "design": "dose 20 mg/kg, route oral", "conditions": "in vivo, 72 h", "how_it_was_run": "as §1"}, "Escherichia coli [24]": {"tested_on": "Escherichia coli", "test": "Inhibition of Escherichia coli attaching-effacing lesions formation in infected human HeLa cells at 5 pM by FAS test", "type": "functional, organism-based", "how_it_was_run": "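HeLa monolayers on glass coverslips were infected with a 1:100 dilution of overnight LB cultures for 6 h at 37 °C, 5% CO2. Cells were permeabilized with 0.2% Triton X-100 and stained with FITC-phalloidin for actin and propidium iodide for bacteria. Whole fields of ≥6 coverslips per strain were scored for AE lesions by fluorescence microscopy.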"}, "Mus musculus [25]": {"tested_on": "Mus musculus", "test": "Toxicity in C3H HeN mouse at 20 mg/kg, po administered as single dose", "type": "organism-based", "design": "dose 20 mg/kg, route oral", "conditions": "in vivo"}, "Escherichia coli [26]": {"tested_on": "Escherichia coli", "test": "Bacteriostatic activity against Escherichia coli 8624 at 1 uM", "type": "functional, organism-based"}, "Mus musculus [27]": {"tested_on": "Mus musculus", "test": "Toxicity in CD1 mouse assessed as lymphocyte counts at 20 mg/kg, po administered daily once for 5 days measured 3 days after final dose", "type": "organism-based", "design": "dose 20 mg/kg, route oral", "conditions": "in vivo, 72 h", "how_it_was_run": "as §1"}, "Mus musculus [28]": {"tested_on": "Mus musculus", "test": "Toxicity in CD1 mouse assessed as platelet count at 20 mg/kg, po administered daily once for 5 days measured 3 days after final dose", "type": "organism-based", "design": "dose 20 mg/kg, route oral", "conditions": "in vivo, 72 h", "how_it_was_run": "as §1"}, "Mus musculus [29]": {"tested_on": "Mus musculus", "test": "Toxicity in CD1 mouse assessed as basophil counts at 20 mg/kg, po administered daily once for 5 days measured 3 days after final dose", "type": "organism-based", "design": "dose 20 mg/kg, route oral", "conditions": "in vivo, 72 h", "how_it_was_run": "as §1"}}, "note": "The source made the active and inactive calls. The rule behind the calls is not given here."}
{"smiles": "O=S(=O)(Nc1ccccc1)c1ccc(NC(=S)Nc2ccccc2)cc1", "values": [{"measurement": "Activity", "setting": "Mus musculus [1]", "result": 38.5, "unit": "%"}, {"measurement": "clearance", "setting": "[2]", "result": 1.48, "unit": "mL/min"}, {"measurement": "Activity", "setting": "[3]", "result": "inactive"}, {"measurement": "Activity", "setting": "Mus musculus [4]", "result": 2.6, "unit": "g/dL"}, {"measurement": "Activity", "setting": "Mus musculus [5]", "result": 12, "unit": "g/dL"}, {"measurement": "Activity", "setting": "Escherichia coli [6]", "result": "inactive"}, {"measurement": "Activity", "setting": "Escherichia coli [7]", "result": "Active"}, {"measurement": "Activity", "setting": "Salmonella typhimurium", "result": "inactive"}, {"measurement": "Activity", "setting": "Escherichia coli [8]", "result": "inactive"}, {"measurement": "Cmax", "setting": "[9]", "result": 2700, "unit": "ng/mL"}, {"measurement": "Activity", "setting": "Escherichia coli [10]", "result": "inactive"}, {"measurement": "Activity", "setting": "Mus musculus [11]", "result": 0.2, "unit": "mg/dL"}, {"measurement": "Cmax", "setting": "[12]", "result": 4750, "unit": "ng/mL"}, {"measurement": "Activity", "setting": "Mus musculus [13]", "result": 31.3, "unit": "g/dL"}, {"measurement": "Activity", "setting": "[14]", "result": "inactive"}, {"measurement": "Activity", "setting": "Mus musculus [15]", "result": 0.2, "unit": "mg/dL"}, {"measurement": "CL/F", "setting": "[16]", "result": 2.34, "unit": "mL/min"}, {"measurement": "Activity", "setting": "[17]", "result": "Active"}, {"measurement": "Activity", "setting": "Mus musculus [18]", "result": 0.7, "unit": "%"}, {"measurement": "Activity", "setting": "Mus musculus [19]", "result": "Non-toxic"}, {"measurement": "Activity", "setting": "Escherichia coli [20]", "result": "inactive"}, {"measurement": "Activity", "setting": "Mus musculus [21]", "result": 7.4, "unit": "M/uL"}, {"measurement": "Activity", "setting": "Mus musculus [22]", "result": 51.7, "unit": "fL"}, {"measurement": "Activity", "setting": "Mus musculus [23]", "result": 9.3, "unit": "%"}, {"measurement": "Activity", "setting": "Escherichia coli [24]", "result": "Active"}, {"measurement": "Activity", "setting": "Mus musculus [25]", "result": "Non-toxic"}, {"measurement": "Activity", "setting": "Escherichia coli [26]", "result": "inactive"}, {"measurement": "Activity", "setting": "Mus musculus [27]", "result": 82, "unit": "%"}, {"measurement": "Activity", "setting": "Mus musculus [28]", "result": 1075, "unit": "K/uL"}, {"measurement": "Activity", "setting": "Mus musculus [29]", "result": 0, "unit": "%"}]}
